Source: ChEMBL document CHEMBL1128184, “Topoisomerase II-mediated DNA cleavage by adocia- and xestoquinones from the Philippine sponge Xestospongia sp” (J Med Chem, 1995)
pIC50: −log10 of the molar value.

How the values were obtained:
[1] = tested on: XRS6; test: Cytotoxicity against CHO cell line xrs6; type: functional, cell-based; settings: Cricetulus griseus
How it was run: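 MTT assay on DNA double-strand-break repair-deficient CHO xrs-6 cells grown in αMEM with serum, seeded at 60 000 cells/well and allowed to attach 4 h. Drug added from DMSO stock, final DMSO 1% or less, four replicate wells per dose. Exposure 18 h, then drug-free medium. Absorbance at 540 nm, compared against DMSO-only wells to give percent growth inhibition.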

[2] = target: T1, DNA topoisomerase 2 (Drosophila melanogaster) (UniProt P15348); test: Inhibition of commercially obtained pure Drosophila Topoisomerase II in catalytic DNA unwinding.
T1 sequence (whole entry): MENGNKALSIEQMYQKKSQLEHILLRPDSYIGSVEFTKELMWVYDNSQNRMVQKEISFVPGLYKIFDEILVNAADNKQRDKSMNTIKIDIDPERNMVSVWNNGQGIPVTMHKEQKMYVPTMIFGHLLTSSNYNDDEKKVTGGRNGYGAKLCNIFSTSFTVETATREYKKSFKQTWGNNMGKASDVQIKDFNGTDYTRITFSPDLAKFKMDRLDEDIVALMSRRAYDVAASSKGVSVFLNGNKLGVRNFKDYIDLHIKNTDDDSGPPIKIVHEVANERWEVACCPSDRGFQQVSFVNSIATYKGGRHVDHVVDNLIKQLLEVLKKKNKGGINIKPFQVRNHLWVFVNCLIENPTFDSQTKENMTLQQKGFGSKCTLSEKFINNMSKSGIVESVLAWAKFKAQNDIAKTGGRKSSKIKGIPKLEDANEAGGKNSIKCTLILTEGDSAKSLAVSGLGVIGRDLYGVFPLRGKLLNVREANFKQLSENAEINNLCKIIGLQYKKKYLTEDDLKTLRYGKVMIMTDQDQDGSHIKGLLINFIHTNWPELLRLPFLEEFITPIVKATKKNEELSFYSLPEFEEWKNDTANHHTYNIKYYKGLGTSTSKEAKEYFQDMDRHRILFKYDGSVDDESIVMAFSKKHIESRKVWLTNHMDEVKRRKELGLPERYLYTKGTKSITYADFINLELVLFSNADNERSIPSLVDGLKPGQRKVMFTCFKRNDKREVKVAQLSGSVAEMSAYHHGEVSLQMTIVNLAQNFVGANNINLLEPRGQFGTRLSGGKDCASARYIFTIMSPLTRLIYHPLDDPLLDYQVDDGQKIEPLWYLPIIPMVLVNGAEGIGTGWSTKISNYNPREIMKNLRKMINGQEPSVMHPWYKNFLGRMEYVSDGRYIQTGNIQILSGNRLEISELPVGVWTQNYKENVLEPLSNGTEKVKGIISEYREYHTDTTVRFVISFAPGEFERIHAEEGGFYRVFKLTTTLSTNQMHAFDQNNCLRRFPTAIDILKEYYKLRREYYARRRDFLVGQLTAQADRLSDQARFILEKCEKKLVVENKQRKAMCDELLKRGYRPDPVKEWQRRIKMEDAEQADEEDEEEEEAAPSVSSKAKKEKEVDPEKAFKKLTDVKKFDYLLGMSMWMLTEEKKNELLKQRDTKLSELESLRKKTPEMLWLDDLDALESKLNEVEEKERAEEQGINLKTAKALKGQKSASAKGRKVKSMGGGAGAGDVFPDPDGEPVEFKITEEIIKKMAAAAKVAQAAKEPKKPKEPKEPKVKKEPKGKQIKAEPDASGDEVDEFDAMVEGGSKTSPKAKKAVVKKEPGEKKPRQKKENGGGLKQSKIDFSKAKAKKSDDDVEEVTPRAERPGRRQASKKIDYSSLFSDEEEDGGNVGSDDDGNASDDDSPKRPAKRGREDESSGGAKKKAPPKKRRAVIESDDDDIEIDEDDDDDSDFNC
How it was run: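 Relaxation assay with supercoiled pBR322 (0.5 μg) and pure Drosophila topoisomerase II at 3 units per reaction. Buffer: 50 mM Tris-HCl pH 8.0, 120 mM KCl, 10 mM MgCl2, 1 mM ATP, 0.5 mM DTT, 30 μg/mL BSA. Drug added in DMSO.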

[3] = target: DNA topoisomerase II (Homo sapiens) (UniProt P11388+Q02880); test: In vitro inhibition of partially purified human ovarian carcinoma topoisomerase II of kDNA decatenation; type: protein assay
How it was run: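 Decatenation of kinetoplast DNA (0.2 μg) by one unit of partially purified human ovarian carcinoma topoisomerase II in 50 mM Tris-HCl pH 8.0, 120 mM KCl, 10 mM MgCl2, 1 mM ATP, 0.5 mM DTT, 30 μg/mL BSA. Compound added in DMSO. Stopped with sarkosyl stop buffer, 1% agarose/ethidium gel, UV visualization. Value is the concentration apparently inhibiting 90% of monomer-length kDNA production.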

[4] = tested on: HCT-116; test: Cytotoxicity against HCT116 cells.; type: functional, cell-based; settings: Homo sapiens
How it was run: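 HCT 116 human colon tumour cells in McCoy's medium with 10% FBS, seeded at 40 000 cells/well and allowed 4 h to attach. Drug added in DMSO (0.5%), 3 days continuous exposure, four replicate wells per dose. MTT (5 mg/mL in PBS) added for 4 h, formazan dissolved in acidic 2-propanol, A540 read against DMSO controls for percent growth inhibition.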

[5] = Ratio of BR1 IC50 to xrs-6 IC50; type: functional
How it was run: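 MTT assay run in parallel on repair-competent CHO BR1 (40 000 cells/well) and repair-deficient xrs-6 (60 000 cells/well), both in αMEM with serum. 4 h attachment, then 18 h drug exposure from DMSO (final 1% or less), then drug-free medium. Four wells per dose, A540 against DMSO controls. The ratio is the BR1 IC50 divided by the xrs-6 IC50.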

| Compound | pIC50 [1] | IC90 [2] [µM] | IC90 [3] [µM] | pIC50 [4] | Ratio [5] |
| --- | --- | --- | --- | --- | --- |
| O=C1c2c(O)ccc(O)c2C(=O)c2c(NCCNCCO)ccc(NCCNCCO)c21 [MITOXANTRONE] | 9.00 | 56 | – | – | – |
| C[C@@]12CCCc3coc(c31)C(=O)c1cc3c(cc12)C(=O)C1=C(NCCS1(=O)=O)C3=O [ADOCIAQUINONE B] | 4.64 | 78 | < 11 | 4.68 | 3 |
| C[C@@]12CCCc3coc(c31)C(=O)c1cc3c(cc12)C(=O)/C(=N/CCS(=O)(=O)O)C=C3O | < 3.54 | – | – | < 3.84 | – |
| C[C@@]12CCCc3coc(c31)C(=O)c1cc3c(cc12)C(=O)C=C(NCCS(=O)(=O)O)C3=O | < 3.54 | – | – | < 3.84 | – |
| COC1=CC(=O)c2cc3c(cc2C1=O)C(=O)c1occ2c1[C@@]3(C)CCC2 | 5.37 | – | – | 4.55 | 3 |
| C[C@@]12CCCc3coc(c31)C(=O)c1cc3c(cc12)C(=O)C(Cl)=C(O)C3=O | 4.57 | – | – | 4.48 | 4.5 |
| C[C@@]12CCCc3coc(c31)C(=O)c1cc3c(cc12)C(=O)C1=NCCS(=O)(=O)C1=C3O [ADOCIAQUINONE A] | 4.11 | – | – | 4.62 | 3 |
| C[C@@]12CCCc3coc(c31)C(=O)c1cc3c(cc12)C(=O)C(=O)C(Cl)=C3O | 4.57 | – | – | 4.48 | 4.5 |
| COc1cc(NS(C)(=O)=O)ccc1Nc1c2ccccc2nc2ccccc12 [AMSACRINE] | 6.62 | – | – | – | 4 |
| COc1cc([C@@H]2c3cc4c(cc3[C@@H](O[C@@H]3O[C@@H]5CO[C@@H](C)O[C@H]5[C@H](O)[C@H]3O)[C@H]3COC(=O)[C@H]23)OCO4)cc(OC)c1O [ETOPOSIDE] | 6.85 | 85 | – | – | 7 |
| COC1=CC(=O)c2cc3c(cc2C1=O)[C@]1(C)CCCc2coc(c21)C3=O | 5.37 | – | – | 4.55 | 3 |
